From ChEMBL document CHEMBL1144684, “Evaluation of a series of naphthamides as potent, orally active vascular endothelial growth factor receptor-2 tyrosine kinase inhibitors” (J Med Chem, 2008)
≈ marks a conversion by molar mass, not a printed value. Calls of active or inactive are those of the source. No cut-off for these calls is given here.

Experiments:
HUVEC [1] = experiment: Selectivity of IC50 for VEGF-induced proliferation over IC50 for bFGF-induced proliferation of HUVEC; assay type: functional, Homo sapiens
How it was run: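 HUVECs were seeded at 3000 cells/well in DMEM/10% FBS with pen/strep and cultured for 22 h. They were preincubated 2 h with serially diluted compound, then stimulated with 50 ng/mL VEGF or 20 ng/mL bFGF for 72 h at 37 °C, 5% CO2. Cells were washed, frozen at -70 °C and stained with CyQuant. IC50s came from a four-parameter logistic fit, averaged over ≥2 experiments; the VEGF IC50 was compared against the bFGF IC50.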

Angiopoietin-1 receptor = Angiopoietin-1 receptor (Homo sapiens, UniProt Q02763); experiment: Inhibition of Tie2
Angiopoietin-1 receptor, sequence (Q02763 whole entry): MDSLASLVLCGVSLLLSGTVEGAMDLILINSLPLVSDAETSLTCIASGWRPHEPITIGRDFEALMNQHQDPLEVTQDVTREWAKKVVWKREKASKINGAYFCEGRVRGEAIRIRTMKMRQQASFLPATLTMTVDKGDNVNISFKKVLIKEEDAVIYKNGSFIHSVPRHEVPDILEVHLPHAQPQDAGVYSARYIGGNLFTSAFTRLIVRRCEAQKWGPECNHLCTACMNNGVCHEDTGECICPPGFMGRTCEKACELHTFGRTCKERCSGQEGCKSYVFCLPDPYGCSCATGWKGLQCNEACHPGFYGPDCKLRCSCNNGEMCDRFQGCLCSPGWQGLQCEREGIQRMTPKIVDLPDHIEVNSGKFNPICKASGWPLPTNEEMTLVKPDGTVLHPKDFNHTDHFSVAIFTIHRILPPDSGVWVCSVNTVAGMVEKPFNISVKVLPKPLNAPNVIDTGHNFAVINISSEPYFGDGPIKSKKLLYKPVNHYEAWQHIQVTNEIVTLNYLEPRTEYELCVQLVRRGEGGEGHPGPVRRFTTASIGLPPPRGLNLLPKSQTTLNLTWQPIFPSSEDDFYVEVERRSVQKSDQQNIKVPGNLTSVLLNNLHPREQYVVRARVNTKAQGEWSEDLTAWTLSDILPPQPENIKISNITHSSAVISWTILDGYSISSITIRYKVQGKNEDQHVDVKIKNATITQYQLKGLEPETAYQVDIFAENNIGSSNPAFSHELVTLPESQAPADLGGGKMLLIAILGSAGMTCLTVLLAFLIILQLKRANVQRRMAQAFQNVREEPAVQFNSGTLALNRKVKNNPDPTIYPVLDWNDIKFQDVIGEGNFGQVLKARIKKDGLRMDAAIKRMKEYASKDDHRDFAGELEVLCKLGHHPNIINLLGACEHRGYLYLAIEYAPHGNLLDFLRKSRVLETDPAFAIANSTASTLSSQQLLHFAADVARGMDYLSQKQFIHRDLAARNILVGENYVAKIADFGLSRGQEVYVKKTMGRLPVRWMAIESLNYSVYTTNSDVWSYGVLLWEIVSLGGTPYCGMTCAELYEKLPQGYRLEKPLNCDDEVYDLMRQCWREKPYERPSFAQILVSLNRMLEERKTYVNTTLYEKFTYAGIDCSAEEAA

[2] = molecular target: Hepatocyte growth factor receptor (Homo sapiens, UniProt P08581); experiment: Inhibition of c-Met
Hepatocyte growth factor receptor, sequence (P08581 whole entry): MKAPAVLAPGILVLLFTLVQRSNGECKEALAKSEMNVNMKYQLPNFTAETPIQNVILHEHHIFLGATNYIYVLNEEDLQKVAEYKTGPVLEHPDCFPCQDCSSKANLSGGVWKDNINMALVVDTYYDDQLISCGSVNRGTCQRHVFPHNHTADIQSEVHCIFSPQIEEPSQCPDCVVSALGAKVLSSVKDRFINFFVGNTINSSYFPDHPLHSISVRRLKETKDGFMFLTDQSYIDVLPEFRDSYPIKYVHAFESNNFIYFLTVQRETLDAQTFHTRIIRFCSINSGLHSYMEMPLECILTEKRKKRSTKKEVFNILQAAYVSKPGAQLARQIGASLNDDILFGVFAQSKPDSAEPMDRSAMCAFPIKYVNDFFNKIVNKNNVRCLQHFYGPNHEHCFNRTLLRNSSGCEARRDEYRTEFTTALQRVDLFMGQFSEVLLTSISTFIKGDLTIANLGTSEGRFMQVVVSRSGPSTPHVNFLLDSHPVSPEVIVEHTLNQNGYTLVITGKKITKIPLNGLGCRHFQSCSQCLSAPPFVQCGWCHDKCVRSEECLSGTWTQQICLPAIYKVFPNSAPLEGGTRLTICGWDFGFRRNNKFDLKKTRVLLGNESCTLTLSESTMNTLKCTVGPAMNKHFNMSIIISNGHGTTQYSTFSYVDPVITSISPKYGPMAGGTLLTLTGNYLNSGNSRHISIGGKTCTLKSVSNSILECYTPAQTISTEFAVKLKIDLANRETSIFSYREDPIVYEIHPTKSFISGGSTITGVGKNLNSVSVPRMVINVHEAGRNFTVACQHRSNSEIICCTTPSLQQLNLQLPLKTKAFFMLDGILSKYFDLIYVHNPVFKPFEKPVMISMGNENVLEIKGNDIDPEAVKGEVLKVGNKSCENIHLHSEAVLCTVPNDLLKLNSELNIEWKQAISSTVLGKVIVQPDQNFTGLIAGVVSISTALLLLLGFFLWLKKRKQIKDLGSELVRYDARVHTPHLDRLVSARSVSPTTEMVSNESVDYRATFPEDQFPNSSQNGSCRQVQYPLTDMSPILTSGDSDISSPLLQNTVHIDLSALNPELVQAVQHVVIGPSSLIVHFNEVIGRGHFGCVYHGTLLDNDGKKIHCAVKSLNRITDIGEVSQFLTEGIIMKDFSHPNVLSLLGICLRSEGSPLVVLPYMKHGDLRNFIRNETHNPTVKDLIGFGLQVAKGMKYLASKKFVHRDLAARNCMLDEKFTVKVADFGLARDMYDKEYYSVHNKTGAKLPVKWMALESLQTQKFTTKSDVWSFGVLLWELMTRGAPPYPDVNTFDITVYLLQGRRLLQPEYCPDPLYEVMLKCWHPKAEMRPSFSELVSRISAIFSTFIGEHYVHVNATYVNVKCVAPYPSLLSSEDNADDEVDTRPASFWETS

Aurora kinase A = molecular target: T1, Aurora kinase A (Homo sapiens, UniProt O14965); experiment: Inhibition of Aurora A
T1 sequence (O14965 whole entry): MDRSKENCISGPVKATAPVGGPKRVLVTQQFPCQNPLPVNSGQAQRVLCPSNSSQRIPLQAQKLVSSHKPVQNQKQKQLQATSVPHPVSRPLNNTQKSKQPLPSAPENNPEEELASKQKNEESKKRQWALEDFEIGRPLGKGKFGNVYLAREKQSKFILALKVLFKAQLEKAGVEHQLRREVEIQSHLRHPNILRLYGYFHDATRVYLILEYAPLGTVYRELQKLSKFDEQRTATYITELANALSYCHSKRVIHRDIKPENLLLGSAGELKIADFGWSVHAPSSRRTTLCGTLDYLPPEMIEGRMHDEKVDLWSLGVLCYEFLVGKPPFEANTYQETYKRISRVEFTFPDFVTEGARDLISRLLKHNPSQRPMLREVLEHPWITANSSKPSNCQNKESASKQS

Aurora kinase B = Aurora kinase B (Homo sapiens, UniProt Q96GD4); experiment: Inhibition of Aurora B
Aurora kinase B, sequence (Q96GD4 whole entry): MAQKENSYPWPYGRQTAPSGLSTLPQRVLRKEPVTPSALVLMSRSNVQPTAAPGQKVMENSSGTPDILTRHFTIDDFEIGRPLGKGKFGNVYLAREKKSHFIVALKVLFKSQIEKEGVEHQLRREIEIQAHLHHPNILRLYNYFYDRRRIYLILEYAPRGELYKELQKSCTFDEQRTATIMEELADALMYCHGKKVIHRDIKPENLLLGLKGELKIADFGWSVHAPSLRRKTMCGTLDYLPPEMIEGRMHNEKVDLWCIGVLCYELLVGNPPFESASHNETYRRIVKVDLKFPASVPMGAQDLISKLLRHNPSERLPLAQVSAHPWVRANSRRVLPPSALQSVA

HUVEC [3] = experiment: Inhibition of VEGF-induced proliferation of HUVEC; assay type: functional, cell-based; conditions: Homo sapiens
[4] = molecular target: Vascular endothelial growth factor receptor 2 (Homo sapiens, UniProt P35968)
Vascular endothelial growth factor receptor 2, sequence (P35968 whole entry): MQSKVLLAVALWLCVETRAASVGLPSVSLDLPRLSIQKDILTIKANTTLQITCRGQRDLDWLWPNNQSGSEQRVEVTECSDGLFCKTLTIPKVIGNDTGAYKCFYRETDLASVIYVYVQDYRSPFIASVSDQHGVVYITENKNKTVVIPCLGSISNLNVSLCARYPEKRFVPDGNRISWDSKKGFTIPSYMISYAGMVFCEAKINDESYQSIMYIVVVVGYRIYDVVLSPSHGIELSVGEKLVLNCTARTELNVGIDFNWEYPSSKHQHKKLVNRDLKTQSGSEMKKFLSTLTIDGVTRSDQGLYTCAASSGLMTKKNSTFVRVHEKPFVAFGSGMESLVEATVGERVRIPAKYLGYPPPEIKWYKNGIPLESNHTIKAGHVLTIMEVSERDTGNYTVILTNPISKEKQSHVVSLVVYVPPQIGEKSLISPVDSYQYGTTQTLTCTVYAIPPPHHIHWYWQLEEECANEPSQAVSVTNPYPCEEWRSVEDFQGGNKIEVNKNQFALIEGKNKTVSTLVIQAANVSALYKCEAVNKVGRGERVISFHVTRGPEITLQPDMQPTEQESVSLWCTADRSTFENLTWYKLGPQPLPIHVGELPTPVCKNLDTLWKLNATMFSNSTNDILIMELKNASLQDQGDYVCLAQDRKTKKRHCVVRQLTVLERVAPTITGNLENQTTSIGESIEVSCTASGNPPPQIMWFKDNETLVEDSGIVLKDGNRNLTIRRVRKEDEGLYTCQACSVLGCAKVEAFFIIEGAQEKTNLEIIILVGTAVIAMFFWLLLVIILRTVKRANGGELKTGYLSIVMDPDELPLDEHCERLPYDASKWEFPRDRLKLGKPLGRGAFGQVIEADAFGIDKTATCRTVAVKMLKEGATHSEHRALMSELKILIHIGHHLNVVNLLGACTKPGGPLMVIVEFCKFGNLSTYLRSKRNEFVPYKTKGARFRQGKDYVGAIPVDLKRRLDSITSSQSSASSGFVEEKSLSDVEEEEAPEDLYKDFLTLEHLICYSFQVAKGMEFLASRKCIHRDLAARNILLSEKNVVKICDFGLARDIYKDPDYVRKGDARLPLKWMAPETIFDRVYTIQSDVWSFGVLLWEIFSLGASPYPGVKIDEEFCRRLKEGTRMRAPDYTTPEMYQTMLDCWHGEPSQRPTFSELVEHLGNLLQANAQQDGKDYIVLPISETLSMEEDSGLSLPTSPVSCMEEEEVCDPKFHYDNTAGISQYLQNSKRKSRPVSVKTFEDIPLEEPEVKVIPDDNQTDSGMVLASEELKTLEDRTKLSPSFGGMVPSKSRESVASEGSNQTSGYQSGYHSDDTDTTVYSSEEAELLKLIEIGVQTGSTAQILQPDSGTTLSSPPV

[5] = molecular target: Tyrosine-protein kinase Lck (Homo sapiens, UniProt P06239); experiment: Inhibition of Lck
Tyrosine-protein kinase Lck, sequence (P06239 whole entry): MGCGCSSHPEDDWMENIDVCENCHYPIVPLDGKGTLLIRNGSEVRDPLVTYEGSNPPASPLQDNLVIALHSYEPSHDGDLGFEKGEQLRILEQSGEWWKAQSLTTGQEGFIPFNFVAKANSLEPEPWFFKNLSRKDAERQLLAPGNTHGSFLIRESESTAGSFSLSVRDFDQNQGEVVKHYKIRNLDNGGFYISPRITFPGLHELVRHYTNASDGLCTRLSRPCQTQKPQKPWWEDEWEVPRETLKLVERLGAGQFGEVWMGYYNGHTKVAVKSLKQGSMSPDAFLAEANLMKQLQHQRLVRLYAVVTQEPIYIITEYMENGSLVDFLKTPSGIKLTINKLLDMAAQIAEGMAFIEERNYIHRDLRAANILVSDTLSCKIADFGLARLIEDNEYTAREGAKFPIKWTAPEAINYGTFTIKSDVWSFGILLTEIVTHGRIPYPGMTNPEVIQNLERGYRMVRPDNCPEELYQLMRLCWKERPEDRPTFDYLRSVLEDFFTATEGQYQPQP

HUVEC [6] = experiment: Inhibition of bFGF-induced proliferation of HUVEC; assay type: functional, cell-based; conditions: Homo sapiens
How it was run: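 HUVEC seeded at 3000/well in DMEM with 10% FBS, 22 h; 2 h preincubation with serial compound dilutions, then 50 ng/mL VEGF or 20 ng/mL bFGF for 72 h at 37 °C. Freeze–thaw, CyQuant DNA dye read-out; IC50 by four-parameter logistic fit, averaged over ≥2 experiments.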

[7] = Intrinsic clearance in rat liver microsomes at 1 uM; assay type: ADME, Microsome; conditions: read-out: Stability
How it was run: (§1)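 Human or rat liver microsomes (0.25 mg protein/mL) with 1 mM NADPH, 2 mM MgCl2 in 50 mM potassium phosphate pH 7.4 at 37 °C; compound 1 µM final. Sampled 0–40 min into acetonitrile, LC-MS/MS; ln % remaining vs time slope gives T1/2; CLint = (0.693/T1/2)/0.25 mg/mL.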

[8] = Intrinsic clearance in human liver microsomes at 1 uM; assay type: ADME, Microsome; conditions: read-out: Stability; how it was run: as §1
[9] = Clearance in Sprague-Dawley rat at 0.5 mg/kg, iv; assay type: ADME, organism-based; set-up: dose 0.5 mg/kg, route intravenous; conditions: in vivo
How it was run: (§2)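 Male Sprague–Dawley rats dosed iv via femoral vein as DMSO solution (1 or 0.5 mg/kg) or po by gavage as OraPlus suspension (pH 2.0–2.2 with methanesulfonic acid; 10 or 2 mg/kg). Serial jugular blood over 12–24 h; plasma acetonitrile precipitation, LC-MS/MS (MRM) with internal standard; noncompartmental parameters.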

[10] = Volume of distribution at steady state in Sprague-Dawley rat at 0.5 mg/kg, iv; assay type: ADME, organism-based; set-up: dose 0.5 mg/kg, route intravenous; conditions: in vivo, read-out: Vdss
How it was run: (§3)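 Male Sprague–Dawley rats dosed iv at 0.5 mg/kg as DMSO solution or po at 2 mg/kg as suspension in 100% OraPlus. Serial jugular blood, plasma LC-MS/MS quantitation, noncompartmental analysis.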

[11] = Half life in Sprague-Dawley rat at 0.5 mg/kg, iv; assay type: ADME, organism-based; set-up: dose 0.5 mg/kg, route intravenous; conditions: in vivo; how it was run: as §2
[12] = AUC (0 to infinity) in Sprague-Dawley rat at 2 mg/kg, po; assay type: ADME, organism-based; set-up: time infinity, dose 2 mg/kg, route oral; conditions: plasma; how it was run: as §2
[13] = Cmax in Sprague-Dawley rat at 2 mg/kg, po; assay type: ADME, organism-based; set-up: dose 2 mg/kg, route oral; conditions: in vivo; how it was run: as §2
[14] = Tmax in Sprague-Dawley rat at 2 mg/kg, po; assay type: ADME, organism-based; set-up: dose 2 mg/kg, route oral; conditions: in vivo; how it was run: as §3
[15] = Oral bioavailability in Sprague-Dawley rat at 2 mg/kg; assay type: ADME, organism-based; conditions: in vivo; how it was run: as §3
[16] = molecular target: Vascular endothelial growth factor receptor 3 (Homo sapiens) (UniProt P35916); experiment: Inhibition of human VEGFR3
[17] = Aqueous solubility in 0.01 N Hcl; assay type: physicochemical

| Structure (SMILES) | IC50 (Angiopoietin-1 receptor) | IC50 [2] | IC50 (Aurora kinase A) | IC50 (Aurora kinase B) | IC50 [4] | IC50 [5] | microsomal CLint at 1 µM [7] | microsomal CLint at 1 µM [8] | clearance [9] | Vd [10] | half-life [11] | AUC(0-inf) [12] | Cmax [13] | Tmax [14] | bioavailability [15] | Activity [16] | solubility [17] | Selectivity ratio (HUVEC [1]) | IC50 (HUVEC [3]) | IC50 (HUVEC [6]) |
| --- | --- | --- | --- | --- | --- | --- | --- | --- | --- | --- | --- | --- | --- | --- | --- | --- | --- | --- | --- | --- |
| COc1cc2ncnc(Oc3ccc4c(C(=O)NC5CC5)cccc4c3)c2cc1OC | 7400 nM | 20000 nM | 8300 nM | 360 nM | 2.9 nM | – | – | – | – | – | – | – | – | – | – | – | – | >100 | 7.3 nM | – |
| COc1cc2nccc(Oc3ccc4c(C(=O)NC(C)(C)C)cccc4c3)c2cc1OC | 25000 nM | 11000 nM | 3700 nM | – | 1500 nM | 4300 nM | – | – | – | – | – | – | – | – | – | – | – | >100 | – | – |
| COc1ccc2c(Oc3ccc4c(C(N)=O)cccc4c3)ccnc2c1 | 25000 nM | 20000 nM | 8300 nM | 130 nM | – | – | – | – | – | – | – | – | – | – | – | – | – | – | 16 nM | – |
| CCCNC(=O)c1cccc2cc(Oc3ccnc4cc(OC)c(OC)cc34)ccc12 | 4300 nM | – | 1700 nM | – | – | 1300 nM | – | – | – | – | – | – | – | – | – | – | – | – | 7.4 nM | 600 nM |
| COc1cc2nccc(Oc3ccc4c(C(=O)NC5CCC5)cccc4c3)c2cc1OC | 4000 nM | 7600 nM | 440 nM | – | 1.3 nM | 1000 nM | – | – | – | – | – | – | – | – | – | – | – | >100 | 6.8 nM | 1140 nM |
| COCCNC(=O)c1cccc2cc(Oc3ccnc4cc(OC)c(C(N)=O)cc34)ccc12 | 8300 nM | 6700 nM | 8300 nM | 233 nM | 22 nM | – | 95 µL/min/mg | 4 µL/min/mg | 50.8 mL/min/kg | 0.751 L/kg | 18.6 min | 164 ng·h/mL | 61 ng/mL | 18 min | 12% | – | – | >100 | 0.8 nM | – |
| COc1cc2nccc(Oc3ccc4c(C(=O)NC5CC5)cccc4c3)c2cc1C(N)=O | 1800 nM | 20000 nM | 4400 nM | 185 nM | 0.37 nM | – | 16 µL/min/mg | 12 µL/min/mg | 8.47 mL/min/kg | 0.379 L/kg | 75.6 min | 900 ng·h/mL | 715 ng/mL | 40.2 min | 39% | – | – | >100 | 1.2 nM | – |
| COc1cc2nccc(Oc3ccc4c(C(N)=O)cccc4c3)c2cc1C(N)=O | 5300 nM | 7400 nM | 6800 nM | 390 nM | – | – | – | – | – | – | – | – | – | – | – | – | – | – | – | – |
| COc1cc2nccc(Oc3ccc4c(C(=O)NC(C)C)cccc4c3)c2cc1OC | 25000 nM | 20000 nM | 3600 nM | 190 nM | 5.9 nM | 1800 nM | – | – | – | – | – | – | – | – | – | – | – | >100 | 4.4 nM | 1140 nM |
| COc1ccc2c(Oc3ccc4c(C(=O)NC5CC5)cccc4c3)ccnc2c1 | 8300 nM | 20000 nM | 8300 nM | – | 0.45 nM | – | – | – | – | – | – | – | – | – | – | – | – | >100 | 3.4 nM | – |

Now from value to molecule, other results behind:

| IC50 (Angiopoietin-1 receptor) | IC50 [2] | IC50 (Aurora kinase A) | IC50 (Aurora kinase B) | IC50 [4] | IC50 [5] | microsomal CLint at 1 µM [7] | microsomal CLint at 1 µM [8] | clearance [9] | Vd [10] | half-life [11] | AUC(0-inf) [12] | Cmax [13] | Tmax [14] | bioavailability [15] | Activity [16] | solubility [17] | Structure (SMILES) | Selectivity ratio (HUVEC [1]) | IC50 (HUVEC [3]) | IC50 (HUVEC [6]) |
| --- | --- | --- | --- | --- | --- | --- | --- | --- | --- | --- | --- | --- | --- | --- | --- | --- | --- | --- | --- | --- |
| 1100 nM | 5000 nM | 560 nM | 62 nM | – | 2000 nM | – | – | – | – | – | – | – | – | – | – | – | COc1cc2nccc(Oc3ccc4c(C(=O)NC5(C)CC5)cccc4c3)c2cc1OC | – | 70 nM | 1140 nM |
| 25000 nM | 20000 nM | 1500 nM | 46 nM | 1.3 nM | 1200 nM | – | – | – | – | – | – | – | – | – | – | – | CCNC(=O)c1cccc2cc(Oc3ccnc4cc(OC)c(OC)cc34)ccc12 | >100 | 0.33 nM | 150 nM |
| 25000 nM | 20000 nM | 3600 nM | 110 nM | – | 700 nM | – | – | – | – | – | – | – | – | – | – | – | CNC(=O)c1cccc2cc(Oc3ccnc4cc(OC)c(OC)cc34)ccc12 | – | 0.45 nM | 46 nM |
| 9400 nM | 5300 nM | 840 nM | 10 nM | 11 nM | 1100 nM | – | – | – | – | – | – | – | – | – | – | – | COc1cc2nccc(Oc3ccc4c(C(=O)NCC5CC5)cccc4c3)c2cc1OC | – | 22 nM | 1140 nM |
| 1400 nM | 3200 nM | 620 nM | – | 15 nM | 1300 nM | – | – | – | – | – | – | – | – | – | – | – | COc1cc2nccc(Oc3ccc4c(C(=O)NC5CCCC5)cccc4c3)c2cc1OC | >100 | 6.6 nM | 1140 nM |
| 25000 nM | 20000 nM | 8300 nM | – | 28 nM | – | – | – | – | – | – | – | – | – | – | – | – | COCCNC(=O)c1cccc2cc(Oc3ccnc4cc(OC)ccc34)ccc12 | >100 | 20 nM | – |
| 8300 nM | 20000 nM | 25000 nM | 385 nM | 314 nM | – | – | – | – | – | – | – | – | – | – | Active | – | COCCNC(=O)c1cccc2cc(Oc3ncnc4cc(OC)c(OC)cc34)ccc12 | >100 | – | – |
| 580 nM | – | 371 nM | – | – | – | – | – | – | – | – | – | – | – | – | – | 1.1 µg/mL (≈ 2.27 µM) | COc1cc2nccc(Oc3ccc4c(C(=O)Nc5ccc(Cl)cc5)cccc4c3)c2cc1OC | – | 7.6 nM | 1140 nM |
| 8300 nM | – | 3500 nM | – | 4.2 nM | 1000 nM | – | – | – | – | – | – | – | – | – | – | – | COCCCNC(=O)c1cccc2cc(Oc3ccnc4cc(OC)c(OC)cc34)ccc12 | >100 | 7.1 nM | – |
| 8300 nM | 20000 nM | 8300 nM | 680 nM | – | – | – | – | – | – | – | – | – | – | – | – | – | COc1cc2ncnc(Oc3ccc4c(C(N)=O)cccc4c3)c2cc1OC | – | 16 nM | – |
| 25000 nM | 20000 nM | 930 nM | 16 nM | 3.8 nM | 25000 nM | – | – | – | – | – | – | – | – | – | – | – | COc1cc2nccc(Oc3ccc4c(C(=O)NCC(F)(F)F)cccc4c3)c2cc1OC | – | 24 nM | 1140 nM |
